Activity calls are given as the source filed them. The rule behind the calls is not given here.
Legend:
[1] = Oral bioavailability in C57BL/6 mouse at 10 mg/kg, po; format: ADME, organism-based; details: in vivo
Method in brief: (§1)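 Male C57BL/6 mice dosed IV at 5.0 mg/kg in PBS, or by oral gavage at 10 mg/kg in PBS. Clearance is blood clearance. Cmax and Tmax come from oral dosing. Half-life is terminal. Oral bioavailability is also reported.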

[2] = Volume of distribution in C57BL/6 mouse at 5 mg/kg, iv and 10 mg/kg, po; format: ADME, organism-based; details: in vivo; method in brief: as §1
[3] = Half life in C57BL/6 mouse at 5 mg/kg, iv and 10 mg/kg, po; format: ADME, organism-based; details: in vivo; method in brief: as §1
[4] = Cmax in C57BL/6 mouse at 5 mg/kg, iv and 10 mg/kg, po; format: ADME, organism-based; details: in vivo; method in brief: as §1
[5] = Tmax in C57BL/6 mouse at 5 mg/kg, iv and 10 mg/kg, po; format: ADME, organism-based; details: in vivo; method in brief: as §1
Mus musculus [6] = organism: Mus musculus; experiment: Vasodilation effect in C57BL/6 mouse assessed as increase in blood flow relative to baseline; format: functional, organism-based
Method in brief: (§2)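 Male C57BL/6 mice, 8-10 weeks, ~25 g, anesthetized with Nembutal ip (80 mg/kg). After 10 min, ear blood flow was recorded by laser Doppler imaging: 3 min baseline, then ip dosing (5 mL/kg) through a preinserted syringe, reading ~15 min. Vehicle was PBS, 40% HPBCD or 0.5% methylcellulose. Result expressed as % change in perfusion over baseline.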

Mus musculus [7] = experiment: Reduction in plasma FFA level in ip dosed C57BL/6 mouse; format: functional; details: C57BL/6, Plasma
Method in brief: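 Male C57BL/6 mice, at least 8 weeks old, fasted 16 h, then dosed ip in saline. Plasma FFA was measured by an enzymatic NEFA assay, and compound levels in the same plasma by LC-MS/MS.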

Adipocyte = experiment: Inhibition isoproterenol-stimulated lipolysis in human adipocytes
Mus musculus [8] = organism: Mus musculus; experiment: Inhibition of nicotinic acid-induced vasodilation response in C57BL/6 mouse assessed as blood flow; format: functional, organism-based; method in brief: as §2
[9] = molecular target: Hydroxycarboxylic acid receptor 3 (Homo sapiens) (UniProt P49019); experiment: Agonist activity against GPR109b assessed as forskolin-induced cAMP accumulation relative to nicotinic acid; format: functional
Chain of Hydroxycarboxylic acid receptor 3 (Homo sapiens) (P49019 whole entry): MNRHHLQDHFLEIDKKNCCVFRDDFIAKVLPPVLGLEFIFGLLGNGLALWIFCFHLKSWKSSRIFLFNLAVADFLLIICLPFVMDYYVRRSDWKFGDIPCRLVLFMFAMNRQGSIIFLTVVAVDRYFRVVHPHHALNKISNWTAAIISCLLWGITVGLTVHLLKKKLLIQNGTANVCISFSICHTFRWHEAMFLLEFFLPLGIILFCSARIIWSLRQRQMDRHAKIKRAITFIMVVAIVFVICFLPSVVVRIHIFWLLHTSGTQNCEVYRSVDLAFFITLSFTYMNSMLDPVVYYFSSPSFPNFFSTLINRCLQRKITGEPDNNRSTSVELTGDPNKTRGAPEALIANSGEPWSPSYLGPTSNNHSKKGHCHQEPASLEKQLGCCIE

Mus musculus [10] = organism: Mus musculus; experiment: Inhibition of PGD2-induced vasodilation response in C57BL/6 mouse assessed as blood flow; format: functional, organism-based; method in brief: as §2

Question: Which bioavailability [1] does the source give for `C1Cc2[nH]nc(-c3nnn[nH]3)c2C1` here?
Answer: 93%

Question: What about the Vd [2] of the same compound?
Answer: 13 L/kg

Question: And the half-life [3]?
Answer: 10 h

Question: And the Cmax [4]?
Answer: 16 µM

Question: And the Tmax [5]?
Answer: 4.98 min

Question: With `O=C(O)c1n[nH]c2c1CCC2` as the compound, how does the Activity (Mus musculus [6]) read?
Answer: Dose-dependent effect

Question: For `O=C(O)c1cccnc1` [NIACIN], which ED50 (Mus musculus [7]) is on record?
Answer: 9.7 mg/kg

Question: For `C1Cc2[nH]nc(-c3nn[nH]n3)c2C1`, which ED50 (Mus musculus [7]) is on record?
Answer: 3.1 mg/kg

Question: And the IC50 (Adipocyte)?
Answer: 3.1 µM

Question: What about the Activity (Mus musculus [8]) of the same compound?
Answer: Active

Question: And the Activity [9]?
Answer: inactive

Question: What about the Activity (Mus musculus [10]) of the same compound?
Answer: inactive
